Experimental data gathered from unrelated publications.
Each line is one published result; the experiments were not run side by side.
Organism: Nakaseomyces glabratus
Observed: microbial growth

SMILES | assay | test system | setting | MIC
CCC(C#Cc1c(C)nc(N)nc1N)c1cc(OC)c(OC)c(OC)c1 (centres unmarked) | resazurin |  |  | 89 µg/mL
CCCCCOc1c(OC)cc(NC(C)CCCNC(=O)C(N)C(C)CC)c2nc(C(C)(C)C)ccc12 (centres unmarked) | broth dilution | ATCC90030 |  | > 20 µg/mL
C[C@@H]1[C@H](O)[C@@H](C)/C=C/C=C/C=C/C=C/C=C/C=C/C=C/[C@H](O[C@@H]2O[C@H](C)[C@@H](O)[C@H](N)[C@@H]2O)C[C@@H]2O[C@](O)(C[C@@H](O)C[C@@H](O)[C@H](O)CC[C@@H](O)C[C@@H](O)CC(=O)O[C@H]1C)C[C@H](O)[C@H]2C(=O)O | broth dilution |  |  | 1.25 µg/mL
COc1cc(-c2ccc(C(C)(C)C)cc2)cc(C(C)C#Cc2c(C)nc(N)nc2N)c1 (centres unmarked) | resazurin |  |  | 207 µg/mL
Fc1ccc(C2(Cn3cncn3)CO2)c(F)c1 (centres unmarked) | broth dilution | ATCC2001 | 48 h | > 31.3 µg/mL
OC(Cn1cncn1)(Cn1cncn1)c1ccc(F)cc1F | broth dilution | MY1381 |  | 8 µg/mL
C[C@@H]1[C@H](O)[C@@H](C)/C=C/C=C/C=C/C=C/C=C/C=C/C=C/[C@H](O[C@@H]2O[C@H](C)[C@@H](O)[C@H](N)[C@@H]2O)C[C@@H]2O[C@](O)(C[C@@H](O)C[C@@H](O)[C@H](O)CC[C@@H](O)C[C@@H](O)CC(=O)O[C@H]1C)C[C@H](O)[C@H]2C(=O)O |  | ATCC90030 |  | 0.68 µM
OC(Cn1cncn1)(Cn1cncn1)c1ccc(F)cc1F |  |  | clinical isolate | 4 µg/mL
C[C@@H]1[C@H](O)[C@@H](C)/C=C/C=C/C=C/C=C/C=C/C=C/C=C/[C@H](O[C@@H]2O[C@H](C)[C@@H](O)[C@H](N)[C@@H]2O)C[C@@H]2O[C@](O)(C[C@@H](O)C[C@@H](O)[C@H](O)CC[C@@H](O)C[C@@H](O)CC(=O)O[C@H]1C)C[C@H](O)[C@H]2C(=O)O | broth dilution | ATCC90030 |  | 0.63 µg/mL
CCCCCCCCCCCCCCN1CCNCC1 | broth dilution | ATCC2001 | 48 h | 0.975 µg/mL
CCCCCCCCOc1c(OC)cc(NC(C)CCCNC(=O)C2CCCN2)c2nc(C(C)(C)C)ccc12 (centres unmarked) | broth dilution | ATCC90030 |  | 20 µg/mL
OC(CNCCN1CCOCC1)(Cn1cncn1)c1ccc(F)cc1F (centres unmarked) | broth dilution | ATCC2001 | 48 h | 31.3 µg/mL
COc1cc(NC(C)CCCN)c2nc(C(C)(C)C)ccc2c1Oc1ccc(Cl)c(Cl)c1 (centres unmarked) | broth dilution | ATCC90030 |  | 20 µg/mL
CCCCCCCCCCN1CCNCC1 | broth dilution | ATCC2001 | 48 h | 7.8 µg/mL
